This sample holds only a part of the variants without activity.
B1: tRNA (parent)
chain: GUUCCGUUGGCGUAAUGGUAACGCGUCUCCCUCCUAAGGAGAAGACUGCGGGUUCGAGUCCCGUACGGAACG

Variants of: B1
Experiment: yeast fitness relative to wild type (ratio to wild type); higher = fitter; tRNA-Arg(CCU), competitive growth, 37 C, YPD
How it was run: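 Variants of the tRNA-Arg(CCU) gene were chemically synthesised with a 3% per-site mutation rate across 69 sites and placed at the native genomic locus in Saccharomyces cerevisiae. Six parallel replicates of the pooled strains were competed in YPD at 37°C for 24 hours, and gene amplicons from the start and end populations were read by 100-nucleotide paired-end sequencing. Darwinian fitness relative to wild type was derived from changes in genotype frequencies. Genotypes required ≥ 100 starting reads, and estimates < 0.5 were set to 0.5.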

Variant | yeast fitness
GUUCCGUUGGUGUAAUGGUAACGGGUCUCCCUCCUAAGGAGAAGACUGCGGGUUCGAGUCACGUACGGAACG | 0.569
GUUCCGUUGGUGUAAUGGUAACGCGUCUACCUCCCAAGGAGAAGACUGCGGGUUCGAGUCCCGUACGGAACG | ≤ 0.5
GUUCCGUUGGUGUAAUGGUAACGCGUCUACCUCCUAAGGAGAAGACUGCGGGUUCGGGUCCCGUACGGAACG | ≤ 0.5
GUUCCGUUGGUGUAAUGGUAACGCGUGUCCCUCCUAAGGAGAAGACUCGGGGUUCGAGUCCCGUACGGAACG | ≤ 0.5
GUUCCGUUGGUGUAAUGGUAACGCGUCUACGUCCUAAGGAGAAGACUGCGGGUUCGAGUCCCGUACGGAACG | ≤ 0.5
GUUCCGUUGGUGUAAUGGUAACGUGUCUCCCUCGUAAGGAGAAGACUGCGGGUUCGAGUCCCGUACGGAACG | ≤ 0.5
GUUCCGUUGGUGUAAUGGUAAGGCGUCUCCCUCCUAAGGAGAAGACUGCGGGUUCGAGUCCCGUGCGGAACG | 0.731
GUUCCGUUGGUGUAAUGGUAAUGUGUCUCCCUCCUAAGGAAAAGACUGCGGGUUCGAGUCCCGUCCGGAACG | ≤ 0.5
GUUCCGUUGGUGUAAUGGUAACGGGUCUCCCUCCUAAGGAGAAGACUGCGGGUUCGAGUCCCGUACGGAACG | 0.614
GUUCCGUUGGUGUAAUGGUAAGGCGUCUCCCUCCUAAGGAGAAGACUGCGGGUUCGAGUCCCGUACGGAUCG | 0.722
GUUCCGUUGGUGUAAUGGUAAUGCGUCUCCCUCCUAAGGAGAAGACUGCGGGUUUGAGUCCCGUACGGAACG | 0.681
GUUCCGUUGGUGUAAUGGUAACGCGUCUACCUCCUAAGGAGAAGACUGCGGGUUCGAGUCCCGUACGGAACG | 0.824
GUUCCGUUGGUGUAAUGGUAACGCGUUUCCAUCCUAAGGAGGAGACUGGGAGUUCGAGUCCCGUACGGAACG | ≤ 0.5
GUUCCGUUGGUGUAAUGGUAACGGGUCUUCCUCCUAAGGAGAAGACUGCAGGUUCGACUCCCAUAUGGAACG | ≤ 0.5
GUUCCGUUGGUGUAAUGGUAACGCGUGUCCCUCCUAAGGAGAAGACUGCGGGUUCGAGUCCUGUUCGGAACG | ≤ 0.5
GUUCCGUUGGUGUAAUGGUAACGCGUUUCCUUCCUAGGGAGUAGACUCUGGGUUCGAGUCCCGUACGGAACG | 0.54
GUUCCGUUGGUGUAAUGGUAACGCGUGUCCCUCCUAAGGAGCAGACUGCGGGUUCGAGUCCCGUACGAAACG | ≤ 0.5
GUUCCGUUGGUGUAAUGGUAACGCGUUUCCCUCCUAAGGAGAAGACUGCGGCUUGGAGUCCCGUACGGAACG | ≤ 0.5
GUUCCGUUGGUGUAAUGGUAACGGGUGUCCCUCCUAAGGAGAAGACUGCGGGUUCGAGUCCCGUACGGAACG | ≤ 0.5

Variant | yeast fitness
GUUCCGUUGGUGUAAUGGUAACGCGUUUCCAUCCCAAGGAGAAGACUGCGGGUUCGAGUGCCGUACGGACCG | ≤ 0.5
GUUCCGUUGGUGUAAUGGUAAUGCGUCUCCCUCCUAAGGAGAACACUGCGGGUUCGAGUCCUGUACGGAACG | ≤ 0.5
GUUCCGUUGGUGUAAUGGUAAUGCGUCUCCCUCCUAAGGCGAAGACUGCGGGUUCGAGUCCCGUACGGAACG | 0.558
GUUCCGUUGGUGUAAUGGUAAGGCGUCUCCCUCCUAAGGAGAAGACUGCGGGUUCGUGUCCCGUACGGAACG | ≤ 0.5
GUUCCGUUGGUGUAAUGGUAAGGCGUCUCCCUCCUAAGGAGAAGACUGCGGGUUCGGGUCCCGUACGGAACG | 0.586
GUUCCGUUGGUGUAAUGGUAACGCGUAUCCCUCCUAAGGAGAAGACUGCGGAUUCGAGUCCCGUACGGAACG | ≤ 0.5
GUUCCGUUGGUGUAAUGGUAACGCGUUUCCCUCCUAAGGAGAAGCCUGCGGGUUCGCGUCCCGUACGGAACG | ≤ 0.5
GUUCCGUUGGUGUAAUGGUAACGGGUCUCCCUCCUAAGGAGAAGACUGCGGGUUCGAGUCCCCUACAGAACG | 0.568
GUUCCGUUGGUGUAAUGGUAAGGCGUCUCCCUCCUAAGGAGAAGACUGCGGGUUCGAGUCCCGUACGGCACG | 0.653
GUUCCGUUGGUGUAAUGGUAACGCGUAUCCCUCCUAAGGAGAAGACUACGGGAUCGAGUCUCGUACGGAACG | ≤ 0.5
GUUCCGUUGGUGUAAUGGUAAUGCGUCUCCCUCCUAAGGAGAAGACUGCGGGUUCGAAUCCCGUAUGGAACG | 0.532
GUUCCGUUGGUGUAAUGGUAACGCGUGUGCCUCCUAAGGAGAAGACUGUGGGUUCGAGUCCCCUACGGAACG | ≤ 0.5
GUUCCGUUGGUGUAAUGGUAACGCGUCUACCUCCUAAGGAGAAGACUGCGGGUUCGUGUCCUGUACGGAUCG | ≤ 0.5
GUUCCGUUGGUGUAAUGGUAACGCGUUUACCUGCUAAGGAGAAGACUGCGGGUUCGAGUCCCGUAAGGAACG | ≤ 0.5
GUUCCGUUGGUGUAAUGGUAACGUGUCUCCCUCUUAAGGAGAAGACUGCGGGUUCGAGUCUCGUACGGAACG | ≤ 0.5
GUUCCGUUGGUGUAAUGGUAACGAGUCUCCCUCCUAAGGAGAAGACUGCGGGUUCGAGUCCCGUACGGAUCG | ≤ 0.5
GUUCCGUUGGUGUAAUGGUAAUGCGUCUCCCUCCUAAGGAGAAGACUGCGGGUUCGAGUCCCGUACGGAACG | 0.855
GUUCCGUUGGUGUAAUGGUAACGCGUCUACCUCCUAAGGAGAAGACUGCGGGUUCGUGUCCUGUACGGAACG | ≤ 0.5
GUUCCGUUGGUGUAAUGGUAACGCGUGUCCCUCCUAAGGAGAAGACUGCGGGUUUGAGUCCCGUAAGGAACG | ≤ 0.5

— the RNAGym collection of RNA variant scans (doi:10.1126/science.aae0568)
